Experimental data taken from ChEMBL document CHEMBL1138404, “Bisindole alkaloids of the topsentin and hamacanthin classes from a marine sponge Spongosorites sp” (J Nat Prod, 2007).
Converted amounts (≈) assume the structure as drawn.

What was measured:
Escherichia coli [1] = assay: Antibacterial activity against […] Escherichia coli DC2; assay type: functional
Method in brief: (§1)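 Agar dilution MIC: Mueller Hinton agar plates containing 17 serial dilutions of sample (final 25 to 0.002 μg/mL), meropenem and imipenem as standards. Strains grown 18 h at 37 °C in Fleisch extract broth (10% horse serum for some strains), spotted onto plates by automatic inoculator; MIC read after 18 h incubation.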

[2] = Cytotoxicity against human SK-OV-3 cell line; assay type: cell-based; details: SK-OV-3 cells, read-out: ED50 (the source's name)
Streptococcus pyogenes [3] = assay: Antibacterial activity against methicillin-resistant Streptococcus pyogenes 308A; assay type: functional; method in brief: as §1
[4] = Cytotoxicity against human SK-MEL-2 cell line; assay type: cell-based; details: SK-MEL-2 cells, read-out: ED50 (the source's name)
Staphylococcus aureus [5] = assay: Antibacterial activity against methicillin-resistant Staphylococcus aureus SG511; assay type: functional; method in brief: as §1
Enterococcus faecium = assay: Antibacterial activity against […] Streptococcus faecium MD8b; assay type: functional; method in brief: as §1
Staphylococcus aureus [6] = assay: Antibacterial activity against methicillin-resistant Staphylococcus aureus 285; assay type: functional; method in brief: as §1
[7] = Cytotoxicity against human A549 cell line; assay type: cell-based; details: A549 cells, read-out: ED50 (the source's name)
Pseudomonas aeruginosa [8] = assay: Antibacterial activity against […] Pseudomonas aeruginosa 9027; assay type: functional; method in brief: as §1
Escherichia coli [9] = assay: Antibacterial activity against […] Escherichia coli 078; assay type: functional; method in brief: as §1
Escherichia coli [10] = assay: Antibacterial activity against […] Escherichia coli TEM; assay type: functional; method in brief: as §1
Staphylococcus aureus [11] = assay: Antibacterial activity against methicillin-resistant Staphylococcus aureus 503; assay type: functional; method in brief: as §1
Pseudomonas aeruginosa [12] = assay: Antibacterial activity against […] Pseudomonas aeruginosa 1771M; assay type: functional; method in brief: as §1
Klebsiella oxytoca = assay: Antibacterial activity against […] Klebsiella oxytoca 1082E; assay type: functional; method in brief: as §1
Streptococcus pyogenes [13] = assay: Antibacterial activity against methicillin-resistant Streptococcus pyogenes 77A; assay type: functional; method in brief: as §1
Escherichia coli [14] = assay: Antibacterial activity against […] Escherichia coli DC0; assay type: functional; method in brief: as §1
Pseudomonas aeruginosa [15] = assay: Antibacterial activity against […] Pseudomonas aeruginosa 1592E; assay type: functional; method in brief: as §1
Enterobacter cloacae [16] = assay: Antibacterial activity against […] Enterobacter cloacae P99; assay type: functional; method in brief: as §1
Pseudomonas aeruginosa [17] = assay: Antibacterial activity against […] Pseudomonas aeruginosa 1771; assay type: functional; method in brief: as §1
Escherichia coli [18] = assay: Antibacterial activity against […] Escherichia coli 1507E; assay type: functional; method in brief: as §1
Klebsiella aerogenes = assay: Antibacterial activity against […] Klebsiella aerogenes 1522E; assay type: functional; method in brief: as §1
[19] = Cytotoxicity against human XF498 cell line; assay type: cell-based; details: XF498 cells, read-out: ED50 (the source's name)
[20] = Cytotoxicity against human HCT15 cell line; assay type: cell-based; details: HCT-15 cells, read-out: ED50 (the source's name)
Salmonella typhimurium = assay: Antibacterial activity against […] Salmonella Typhimurium; assay type: functional, Salmonella enterica subsp. enterica serovar Typhimurium; details: Salmonella enterica; method in brief: as §1
Enterobacter cloacae [21] = assay: Antibacterial activity against […] Enterobacter cloacae 1321E; assay type: functional; method in brief: as §1

Row | Structure (SMILES) | MIC (Escherichia coli [1]) [µg/mL] | CC50 [2] [µg/mL] | MIC (Streptococcus pyogenes [3]) [µg/mL] | CC50 [4] [µg/mL] | MIC (Staphylococcus aureus [5]) [µg/mL] | MIC (Enterococcus faecium) [µg/mL] | MIC (Staphylococcus aureus [6]) [µg/mL] | CC50 [7] [µg/mL] | MIC (Pseudomonas aeruginosa [8]) [µg/mL] | MIC (Escherichia coli [9]) [µg/mL] | MIC (Escherichia coli [10]) [µg/mL] | MIC (Staphylococcus aureus [11]) [µg/mL] | MIC (Pseudomonas aeruginosa [12]) [µg/mL] | MIC (Klebsiella oxytoca) [µg/mL] | MIC (Streptococcus pyogenes [13]) [µg/mL] | MIC (Escherichia coli [14]) [µg/mL] | MIC (Pseudomonas aeruginosa [15]) [µg/mL] | MIC (Enterobacter cloacae [16]) [µg/mL] | CC50 [19] [µg/mL] | CC50 [20] [µg/mL] | also measured
1 | O=C1N[C@@H](c2c[nH]c3ccccc23)CN=C1c1c[nH]c2ccccc12 | > 25 | 11.5 (≈ 35 µM) | 25 (≈ 76.1 µM) | 5 (≈ 15.2 µM) | > 25 | > 25 | > 25 | 8.3 (≈ 25.3 µM) | > 25 | > 25 | > 25 | > 25 | > 25 | > 25 | 25 (≈ 76.1 µM) | > 25 | 25 (≈ 76.1 µM) | > 25 | 17.1 (≈ 52.1 µM) | 4.1 (≈ 12.5 µM) | MIC (Pseudomonas aeruginosa [17]): 25 µg/mL (≈ 76.1 µM); MIC (Escherichia coli [18]): > 25 µg/mL; MIC (Klebsiella aerogenes): > 25 µg/mL; MIC (Salmonella typhimurium): > 25 µg/mL; MIC (Enterobacter cloacae [21]): > 25 µg/mL
2 | O=C1NC[C@@H](c2c[nH]c3ccccc23)N=C1c1c[nH]c2ccccc12 | > 25 | 12.6 (≈ 38.4 µM) | > 25 | 13.7 (≈ 41.7 µM) | > 25 | > 25 | > 25 | 11.7 (≈ 35.6 µM) | > 25 | > 25 | > 25 | > 25 | > 25 | > 25 | > 25 | > 25 | 25 (≈ 76.1 µM) | > 25 | 24.1 (≈ 73.4 µM) | 4.79 (≈ 14.6 µM) | MIC (Pseudomonas aeruginosa [17]): 25 µg/mL (≈ 76.1 µM); MIC (Escherichia coli [18]): > 25 µg/mL; MIC (Klebsiella aerogenes): > 25 µg/mL; MIC (Salmonella typhimurium): > 25 µg/mL; MIC (Enterobacter cloacae [21]): > 25 µg/mL
3 | O=C1NC[C@@H](c2c[nH]c3ccccc23)N[C@H]1c1c[nH]c2cc(Br)ccc12 | > 25 | 5.67 (≈ 13.9 µM) | 25 (≈ 61.1 µM) | > 10 | > 25 | > 25 | > 25 | 9.67 (≈ 23.6 µM) | > 25 | > 25 | > 25 | > 25 | > 25 | > 25 | > 25 | > 25 | > 25 | > 25 | 9.74 (≈ 23.8 µM) | > 10 | MIC (Pseudomonas aeruginosa [17]): > 25 µg/mL; MIC (Escherichia coli [18]): > 25 µg/mL; MIC (Klebsiella aerogenes): > 25 µg/mL; MIC (Salmonella typhimurium): > 25 µg/mL; MIC (Enterobacter cloacae [21]): > 25 µg/mL
4 | O=C1N[C@H](c2c[nH]c3ccccc23)CN[C@H]1c1c[nH]c2cc(Br)ccc12 |  | 4.92 (≈ 12 µM) |  | > 10 |  |  |  | > 10 |  |  |  |  |  |  |  |  |  |  | > 10 | > 10 | 
5 | O=C1NC[C@@H](c2c[nH]c3cc(Br)ccc23)N[C@H]1c1c[nH]c2ccccc12 | > 25 | 6 (≈ 14.7 µM) | 25 (≈ 61.1 µM) | 7.1 (≈ 17.3 µM) | > 25 | > 25 | > 25 | 4.2 (≈ 10.3 µM) | > 25 | > 25 | > 25 | > 25 | > 25 | > 25 | > 25 | > 25 | 25 (≈ 61.1 µM) | > 25 | 6.8 (≈ 16.6 µM) | 6.3 (≈ 15.4 µM) | MIC (Pseudomonas aeruginosa [17]): 25 µg/mL (≈ 61.1 µM); MIC (Escherichia coli [18]): > 25 µg/mL; MIC (Klebsiella aerogenes): > 25 µg/mL; MIC (Salmonella typhimurium): > 25 µg/mL; MIC (Enterobacter cloacae [21]): > 25 µg/mL
6 | O=C1NC[C@@H](c2c[nH]c3ccccc23)N[C@H]1c1c[nH]c2ccccc12 |  | 9.64 (≈ 29.2 µM) |  | > 10 |  |  |  | > 10 |  |  |  |  |  |  |  |  |  |  | > 10 | > 10 | 
7 | O=C1N[C@H](c2c[nH]c3cc(Br)ccc23)CN[C@H]1c1c[nH]c2ccccc12 | > 25 | 12.1 (≈ 29.6 µM) | > 25 | 13.1 (≈ 32 µM) | > 25 | > 25 | > 25 | 7.5 (≈ 18.3 µM) | > 25 | > 25 | > 25 | > 25 | > 25 | > 25 | > 25 | > 25 | 25 (≈ 61.1 µM) | > 25 | 19.1 (≈ 46.7 µM) | 6.3 (≈ 15.4 µM) | MIC (Pseudomonas aeruginosa [17]): 25 µg/mL (≈ 61.1 µM); MIC (Escherichia coli [18]): > 25 µg/mL; MIC (Klebsiella aerogenes): > 25 µg/mL; MIC (Salmonella typhimurium): > 25 µg/mL; MIC (Enterobacter cloacae [21]): > 25 µg/mL
